According to ChEMBL document CHEMBL1141140, “Antifungal agents. 11. N-substituted derivatives of 1-[(aryl)(4-aryl-1H-pyrrol-3-yl)methyl]-1H-imidazole: synthesis, anti-Candida activity, and QSAR studies” (2005):
Values after ≈ are worked out from the molar mass of the structure shown.

Tests used:
Candida albicans [1] = assay: In vitro concentration causing 90% inhibition of Candida albicans with percentage of resistant strains %R = 33.33 (MIC > 64 ug/mL) at a range of 0.062-2 ug/mL; type: functional
Candida albicans [2] = assay: In vitro concentration causing 50% inhibition of Candida albicans with percentage of resistant strains %R = 33.33 (MIC > 64 ug/mL) at a range of 0.062-2 ug/mL; type: functional
Candida albicans [3] = assay: Ratio of the in vitro minimal inhibitory to that of bifonazole against Candida albicans (MIC(compound)/MIC(bifonazole)); type: functional
How it was run: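 Broth microdilution per NCCLS M27-A2 against 12 Candida albicans strains (AIDS oropharyngeal, HIV vulvovaginitis isolates, ATCC 24433 and 20891, lab strains 3153 and CA2). Inoculum ~10^4 cells/mL in RPMI 1640, pH 7.0; DMSO stocks 6.4 mg/mL, twofold dilutions 0.016–64 μg/mL; read at 24 h, 28 °C, no visible growth. Mean MIC over strains converted to μmol/mL, divided by bifonazole MIC.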

Candida albicans [4] = assay: microbe, parasite or virus in culture
Candida albicans [5] = assay: In vitro concentration causing 50% inhibition of Candida albicans with percentage of resistant strains %R = 10 (MIC > 64 ug/mL) at a range of 0.5-8 ug/mL; type: functional
Candida albicans [6] = assay: Ratio of the in vitro minimal inhibitory concentrations to that of bifonazole against Candida albicans (MIC(compound)/MIC(bifonazole)); type: functional
Candida albicans [7] = assay: In vitro minimal inhibitory concentration against Candida albicans with percentage of resistant strains %R = 10 (MIC > 64 ug/mL) at a range of 0.5-8 ug/mL; type: functional
Candida albicans [8] = assay: In vitro concentration causing 90% inhibition of Candida albicans with percentage of resistant strains %R = 10 (MIC > 64 ug/mL) at a range of 0.5-8 ug/mL; type: functional
Candida albicans [9] = assay: In vitro concentration causing 90% inhibition of Candida albicans with percentage of resistant strains %R = 36 (MIC > 64 ug/mL) at a range of 0.5-2 ug/mL; type: functional
Candida albicans [10] = assay: In vitro minimal inhibitory concentration against Candida albicans with percentage of resistant strains %R = 36 (MIC > 64 ug/mL) at a range of 0.5-2 ug/mL; type: functional
Candida albicans [11] = assay: In vitro concentration causing 50% inhibition of Candida albicans with percentage of resistant strains %R = 36 (MIC > 64 ug/mL) at a range of 0.5-2 ug/mL; type: functional
Candida albicans [12] = assay: In vitro minimal inhibitory concentration against Candida albicans with percentage of resistant strains %R = 45.45 (MIC > 64 ug/mL) at a range of 0.125-0.5 ug/mL; type: functional
Candida albicans [13] = assay: In vitro concentration causing 50% inhibition of Candida albicans with percentage of resistant strains %R = 45.45 (MIC > 64 ug/mL) at a range of 0.125-0.5 ug/mL; type: functional
Candida albicans [14] = assay: In vitro concentration causing 90% inhibition of Candida albicans with percentage of resistant strains %R = 45.45 (MIC > 64 ug/mL) at a range of 0.125-0.5 ug/mL; type: functional
Candida albicans [15] = assay: In vitro minimal inhibitory concentration against Candida albicans with percentage of resistant strains %R = 0 (MIC > 64 ug/mL) at a range of 0.062-2 ug/mL; type: functional
Candida albicans [16] = assay: In vitro concentration causing 50% inhibition of Candida albicans with percentage of resistant strains %R = 0 (MIC > 64 ug/mL) at a range of 0.062-2 ug/mL; type: functional
Candida albicans [17] = assay: In vitro concentration causing 90% inhibition of Candida albicans with percentage of resistant strains %R = 0 (MIC > 64 ug/mL) at a range of 0.062-2 ug/mL; type: functional
Candida albicans [18] = assay: In vitro minimal inhibitory concentration against Candida albicans with percentage of resistant strains %R = 25 (MIC > 64 ug/mL) at a range of 0.062-0.25 ug/mL; type: functional
Candida albicans [19] = assay: In vitro concentration causing 90% inhibition of Candida albicans with percentage of resistant strains %R = 25 (MIC > 64 ug/mL) at a range of 0.062-0.25 ug/mL; type: functional
Candida albicans [20] = assay: In vitro concentration causing 50% inhibition of Candida albicans with percentage of resistant strains %R = 25 (MIC > 64 ug/mL) at a range of 0.062-0.25 ug/mL; type: functional
Candida albicans [21] = assay: In vitro minimal inhibitory concentration against Candida albicans with percentage of resistant strains %R = 50 (MIC > 64 ug/mL) at a range of 0.5-16 ug/mL; type: functional
Candida albicans [22] = assay: In vitro concentration causing 50% inhibition of Candida albicans with percentage of resistant strains %R = 50 (MIC > 64 ug/mL) at a range of 0.5-16 ug/mL; type: functional
Candida albicans [23] = assay: In vitro concentration causing 90% inhibition of Candida albicans with percentage of resistant strains %R = 50 (MIC > 64 ug/mL) at a range of 0.5-16 ug/mL; type: functional
Candida albicans [24] = assay: In vitro minimal inhibitory concentration against Candida albicans with percentage of resistant strains %R = 16 (MIC > 64 ug/mL) at a range of 2-32 ug/mL; type: functional
Candida albicans [25] = assay: In vitro concentration causing 50% inhibition of Candida albicans with percentage of resistant strains %R = 16 (MIC > 64 ug/mL) at a range of 2-32 ug/mL; type: functional
Candida albicans [26] = assay: In vitro concentration causing 90% inhibition of Candida albicans with percentage of resistant strains %R = 16 (MIC > 64 ug/mL) at a range of 2-32 ug/mL; type: functional
Candida albicans [27] = assay: In vitro concentration causing 90% inhibition of Candida albicans with percentage of resistant strains %R = 41.66 (MIC > 64 ug/mL) at a range of 0.5-2 ug/mL; type: functional
Candida albicans [28] = assay: In vitro minimal inhibitory concentration against Candida albicans with percentage of resistant strains %R = 41.66 (MIC > 64 ug/mL) at a range of 0.5-2 ug/mL; type: functional
Candida albicans [29] = assay: In vitro concentration causing 50% inhibition of Candida albicans with percentage of resistant strains %R = 41.66 (MIC > 64 ug/mL) at a range of 0.5-2 ug/mL; type: functional

Clc1ccc(COC(Cn2ccnc2)c2ccc(Cl)cc2Cl)c(Cl)c1 (stereo not given) [MICONAZOLE]
MIC90 (Candida albicans [1]): 1 µg/mL (≈ 2.4 µM) | MIC50 (Candida albicans [2]): 0.062 µg/mL (≈ 0.149 µM) | Ratio (Candida albicans [3]): 0.14 | MIC (Candida albicans [4]): 0.65 µg/mL (≈ 1.56 µM)

c1ccc(-c2ccc(C(c3ccccc3)n3ccnc3)cc2)cc1 (stereo not given) [BIFONAZOLE]
MIC50 (Candida albicans [5]): 2 µg/mL (≈ 6.44 µM) | Ratio (Candida albicans [6]): 1 | MIC (Candida albicans [7]): 3.5 µg/mL (≈ 11.3 µM) | MIC90 (Candida albicans [8]): 8 µg/mL (≈ 25.8 µM)

Cn1cc(-c2ccccc2Cl)c(C(c2ccc(Cl)cc2Cl)n2ccnc2)c1 (stereo not given)
MIC90 (Candida albicans [9]): 2 µg/mL (≈ 4.8 µM) | MIC (Candida albicans [10]): 1.71 µg/mL (≈ 4.1 µM) | Ratio (Candida albicans [3]): 0.36 | MIC50 (Candida albicans [11]): 2 µg/mL (≈ 4.8 µM)

OC(Cn1cncn1)(Cn1cncn1)c1ccc(F)cc1F [FLUCONAZOLE]
MIC (Candida albicans [12]): 0.24 µg/mL (≈ 0.784 µM) | Ratio (Candida albicans [3]): 0.069 | MIC50 (Candida albicans [13]): 0.25 µg/mL (≈ 0.816 µM) | MIC90 (Candida albicans [14]): 0.5 µg/mL (≈ 1.63 µM)

C=CCn1cc(-c2ccc(Cl)cc2Cl)c(C(c2ccc(Cl)cc2Cl)n2ccnc2)c1 (stereo not given)
MIC (Candida albicans [15]): 0.65 µg/mL (≈ 1.36 µM) | Ratio (Candida albicans [3]): 0.12 | MIC50 (Candida albicans [16]): 0.25 µg/mL (≈ 0.524 µM) | MIC90 (Candida albicans [17]): 1 µg/mL (≈ 2.1 µM)

CCC(C)n1ncn(-c2ccc(N3CCN(c4ccc(OC[C@H]5CO[C@](Cn6cncn6)(c6ccc(Cl)cc6Cl)O5)cc4)CC3)cc2)c1=O (stereo not given in full) [ITRACONAZOLE]
MIC (Candida albicans [18]): 0.096 µg/mL (≈ 0.136 µM) | MIC90 (Candida albicans [19]): 0.125 µg/mL (≈ 0.177 µM) | MIC50 (Candida albicans [20]): 0.062 µg/mL (≈ 0.0879 µM)

Cn1cc(-c2cccc3ccccc23)c(C(c2ccc(Cl)cc2Cl)n2ccnc2)c1 (stereo not given)
MIC (Candida albicans [21]): 4.58 µg/mL (≈ 10.6 µM) | Ratio (Candida albicans [3]): 0.94 | MIC50 (Candida albicans [22]): 4 µg/mL (≈ 9.25 µM) | MIC90 (Candida albicans [23]): 16 µg/mL (≈ 37 µM)

Cn1cc(-c2ccc(Cl)cc2Cl)c(C(c2ccc(Cl)cc2Cl)n2ccnc2)c1 (stereo not given)
MIC (Candida albicans [24]): 14.6 µg/mL (≈ 32.4 µM) | MIC50 (Candida albicans [25]): 8 µg/mL (≈ 17.7 µM) | Ratio (Candida albicans [3]): 2.9 | MIC90 (Candida albicans [26]): 32 µg/mL (≈ 70.9 µM)

CCn1cc(-c2ccc(Cl)cc2Cl)c(C(c2ccc(Cl)cc2Cl)n2ccnc2)c1 (stereo not given)
MIC90 (Candida albicans [27]): 2 µg/mL (≈ 4.3 µM) | MIC (Candida albicans [28]): 1.21 µg/mL (≈ 2.6 µM) | Ratio (Candida albicans [3]): 0.23 | MIC50 (Candida albicans [29]): 1 µg/mL (≈ 2.15 µM)
